Compound activity as filed in PubChem.
KCNQ1 block: inhibitors of human KCNQ1 potassium channel; P51787; CHO-K1 KCNQ1, FluxOR thallium flux fluorescence; active compounds read high; B-score at 10 µM; 310,000 tested, 1.3% active;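 active = compounds whose thallium flux B-score, printed positive for inhibition, exceeds three library SD while starting fluorescence stays within three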;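 note: channel opened by potassium depolarization with thallium stimulus after 20 min compound exposure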
Target sequence (P51787 whole entry, looked up): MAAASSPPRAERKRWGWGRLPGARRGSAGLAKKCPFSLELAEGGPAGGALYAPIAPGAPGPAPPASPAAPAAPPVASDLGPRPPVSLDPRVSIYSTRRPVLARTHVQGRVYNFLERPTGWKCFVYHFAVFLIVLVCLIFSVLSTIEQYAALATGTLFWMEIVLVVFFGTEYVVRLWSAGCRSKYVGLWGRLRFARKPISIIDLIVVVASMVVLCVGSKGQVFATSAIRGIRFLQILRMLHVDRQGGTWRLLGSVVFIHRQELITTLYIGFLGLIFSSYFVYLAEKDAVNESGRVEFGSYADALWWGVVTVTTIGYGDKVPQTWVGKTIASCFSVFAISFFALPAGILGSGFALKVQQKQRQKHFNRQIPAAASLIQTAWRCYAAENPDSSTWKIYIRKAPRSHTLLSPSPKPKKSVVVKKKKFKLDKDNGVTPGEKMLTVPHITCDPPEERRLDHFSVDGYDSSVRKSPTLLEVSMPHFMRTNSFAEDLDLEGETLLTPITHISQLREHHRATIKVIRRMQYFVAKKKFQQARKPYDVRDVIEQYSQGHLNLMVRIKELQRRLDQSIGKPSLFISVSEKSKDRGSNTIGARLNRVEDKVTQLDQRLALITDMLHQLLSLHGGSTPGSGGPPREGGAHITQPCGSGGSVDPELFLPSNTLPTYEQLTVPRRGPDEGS
KCNK9 inh: inhibitors of human KCNK9 two-pore domain potassium channel. Q9NPC2. HEK293 KCNK9, FluxOR thallium flux fluorescence; active compounds read low. B-score at 10 µM. 310,000 tested, 1.2% active;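 active = ratio B-score over 3 SD below the library mean, with starting fluorescence within 5 SD of its mean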;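 note: negative B-score means less thallium flux so channel inhibition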
hERG protect: hERG (human) protection from proarrhythmic block; CHO-hERG, FluxOR thallium flux, dofetilide IC70 present; activation (rescue from dofetilide block), less the hit threshold, % at 10 µM; 310,000 tested, 0.51% active;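 active = activation above the mean of controls blocked by dofetilide plus 5 SD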;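 note: thallium influx through hERG after potassium depolarization seen as dye fluorescence rise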
KCNK3 inh: human KCNK3 channel inhibition, primary screen; B-score at 10 µM; AID 602410; CHO-KCNK3 thallium flux, FluxOR fluorescence; active compounds read low; O14649; 340,000 tested, 0.84% active;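 active = B-score under library mean minus 4 SD, starting fluorescence ratio at most library mean plus 5 SD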;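 note: more negative B-score means stronger inhibition of thallium flux through KCNK3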
KCNQ1 act: potentiators or activators of human KCNQ1 potassium channel; P51787; CHO-K1 KCNQ1, thallium flux FluxOR fluorescence; active compounds read high; AID 2648; 310,000 tested, 0.35% active; B-score at 10 µM;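 active = fluorescence ratio B-score, a plate-corrected score, at least three library SD, with initial intensity B-score within 5 SD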
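Material: CHO-K1 cells stably expressing KCNQ1. Medium: assay buffer for compound exposure, DMSO matched across wells. Reagent: K+/Tl+ depolarizing stimulus. Compound dosing: single-concentration screen. Times: 37 °C overnight plating, 90-min dark dye load, 20-min compound pretreatment. Technique: FluxOR Tl+ flux fluorescence.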
Kir21 inh: blocks the mouse Kir2.1 inward-rectifier potassium channel | P35561 | HEK293-Kir2.1, FluxOR thallium flux fluorescence; active compounds read low | B-score at 10 µM | 310,000 tested, 0.85% active | AID 1672;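 active = fluorescence ratio B-score at or below minus 3 SD of library scores, with starting-brightness B-score within 2 SD, cut at about -4.2 in these data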;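 note: channel flux triggered by added potassium and thallium sulfate stimulus; B-score of peak minus minimum fluorescence over baseline after thallium stimulus; more negative B-score means stronger Kir2.1 block with less thallium influx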
KCNK9 inh conf: confirmation of human KCNK9 potassium channel inhibitors; shares compounds with KCNK9 inh; HEK293 KCNK9 cells, FluxOR thallium flux fluorescence; inhibition, % at 10 µM; 4,900 tested, 43% active; AID 492992;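 active = thallium signal inhibited by more than 5 SD of the compound-free buffer control wells, on both duplicate plates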
Kir2-1 spec: selectivity of KCNK9 modulators against mouse Kir2.1; shares compounds with KCNK9 inh; Kir2.1 cells, FluxOR thallium flux fluorescence; inhibition, % at 10 µM; 4,900 tested, 4% active; AID 492993;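 active = thallium signal drop more than 5 SD beyond the mean of the no-compound control wells, seen in both duplicate plates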;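 note: signal is fluorescence rise after thallium addition divided by baseline fluorescence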
HEK293 Tl ctr: second counter-screen for KCNK9 modulators: effect in non-induced cells | non-induced KCNK9-HEK293, FluxOR thallium flux | shares compounds with KCNK9 inh | inhibition, % at 10 µM | AID 492997 | 4,900 tested, 40% active;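 active = thallium signal drop beyond 5 SD of the untreated control mean, on both duplicate plates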
Hits are given with their value; - = inactive; . = not tested or not shown. In the library only some 3.7% were active in any assay of this set; here they are far more common.

SMILES | KCNQ1 block | KCNK9 inh | hERG protect | KCNK3 inh | KCNQ1 act | Kir21 inh | KCNK9 inh conf | Kir2-1 spec | HEK293 Tl ctr
COC(=O)[C@@]1(C)[C@H]2C(=O)N(C)C(=O)[C@H]2[C@H]2CN=C(SCc3ccc(Cl)cc3)N21 | . | . | . | - | . | . | . | . | .
C#CCn1c(S(=O)(=O)Cc2ccc(OC)cc2)nc(-c2ccccc2)c1-c1ccccc1 | - | -18 | - | -9.4 | - | - | 62% | - | 26%
CC1CCN(C(=O)CSc2ccc(-c3ccc(F)cc3)nn2)CC1 | - | - | - | - | - | - | . | . | .
COc1cccc(CN(C)C(=O)c2ccc(NS(=O)(=O)c3ccc4[nH]c(=O)[nH]c4c3)cc2)c1OC | - | - | - | - | - | - | . | . | .
c1ccc2c(c1)c1c(c3ccccc32)CN2CCCC2C1 (stereo not given) | . | . | . | - | . | . | . | . | .
CCC(=O)N(CCC(c1ccc(C)cc1)c1ccco1)Cc1ccco1 (stereo not given) | - | -16 | - | - | - | - | 68% | - | 46%
C[C@H]1COC(=O)[C@H](CC(=O)OC(C)(C)C)C/C=C\C[C@H](CC(=O)N(CCO)Cc2ccccc2)C(=O)N1 | . | . | . | - | . | . | . | . | .
Cc1ccc(Cn2ccc(NC(=O)c3cc(CC(C)C)on3)n2)cc1 | - | - | - | - | - | - | - | - | -
CC(C)(C)C(=O)N1CCN(c2ncnc3scc(-c4ccccc4)c23)CC1 | - | - | - | - | - | - | . | . | .
N#Cc1nc(COc2ccc(F)cc2)oc1N1CCC(Cc2ccccc2)CC1 | - | - | - | - | - | - | . | . | .
CC(C)CCn1c(=O)c2ccccc2n2c(CN(C)Cc3ccccc3)nnc12 | - | - | - | - | - | - | - | - | -
CN(C)CC/C=C1/c2cc(F)ccc2Sc2ccc(Cl)cc21 | - | - | - | - | - | -8.48 | - | - | -
CCOC(=O)c1cc(-c2ccc(Cl)cc2)nc2c1c(=O)[nH]c(=O)n2CCOC | - | - | - | - | - | - | . | . | .
CC(Sc1nnc(-c2ccncc2)n1-c1ccc(F)cc1)C(=O)NC1CC1 (stereo not given) | . | . | . | - | . | . | . | . | .
C/C(=N\NC(=O)c1nn(C)c(C)c1Br)c1ccc(NC(=O)C2CCCC2)cc1 | - | -12 | - | - | - | - | 68% | - | -
CCOC(=O)CSc1nc2ccccc2c(=O)n1CC(C)C | - | - | - | - | - | - | . | . | .
O=C(O)c1ccc(OS(=O)(=O)c2ccc(Cl)s2)cc1 | . | . | . | - | . | . | . | . | .
Oc1cccc(NC(=S)Nc2cccnc2)c1 | - | - | - | - | - | - | . | . | .
CC(C)(C)c1csc(N/N=C/c2cccnc2)n1 | - | - | - | - | - | - | . | . | .
CCCCN(C(=O)Cc1ccc(S(=O)(=O)N2CCOCC2)s1)c1ccccc1 | - | - | - | - | - | - | - | - | -
CCNc1c2c3c(cccc3n(C)c1=O)C(=O)c1ccccc1-2 | - | - | - | . | - | - | . | . | .
COc1ccc(-n2c(SCC(=O)Nc3ccc(Cl)cc3)nc(O)c(Cc3ccccc3)c2=O)cc1 | - | - | - | - | - | - | - | - | -
Cn1c(C(=O)N[C@@H](C(=O)O)c2ccccc2)cc2cc(F)ccc21 | - | - | - | - | - | - | . | . | .
COc1cccc(-c2cc(C(F)(F)F)n3nc(C(=O)N4CCCCC4c4cccnc4)cc3n2)c1 (stereo not given) | - | -8.1 | - | - | - | - | 42% | - | -
Cc1cc(C)c(C(=O)OCC(=O)Nc2cccc(S(=O)(=O)N3CCCCC3)c2)c(C)c1 | 6 | - | - | - | - | - | - | - | -
SMILES | KCNQ1 block | KCNK9 inh | hERG protect | KCNK3 inh | KCNQ1 act | Kir21 inh | KCNK9 inh conf | Kir2-1 spec | HEK293 Tl ctr
Cc1[nH]nc(-c2ccc(O)c(C)c2O)c1Oc1ccccc1 | - | -14 | - | - | - | - | 34% | - | -
CC1CCCCC1NC(=O)c1cccc(S(=O)(=O)N2CCN(Cc3ccccc3)CC2)c1 (stereo not given) | - | - | - | - | - | - | - | - | -
CC1CC(=O)NC(=O)N1Cc1ccccc1 (stereo not given) | . | . | . | - | . | . | . | . | .
O=C(CSc1nc2ccccc2c(=O)[nH]1)Nc1ccc(C(=O)O)cc1 | - | - | - | - | - | - | . | . | .
COc1cccc(CNC(=O)C23CN(Cc4ccccc4)CC2C(c2ccc([N+](=O)[O-])cc2)=NO3)c1 (stereo not given) | - | - | - | - | - | - | - | - | -
COc1cccc(CN(C)C(=O)c2ccc(Oc3ccccc3)cc2)c1OC | - | - | - | - | - | - | - | - | -
COc1ccccc1NC(=O)c1ccc2c(c1)CCN2S(C)(=O)=O | - | - | - | - | - | - | . | . | .
Clc1ccc(/C=N/NC(=Nc2ccccc2)c2ccccn2)c(Cl)c1 | - | - | - | - | - | - | - | - | -
Cc1cccc(NC(=S)N/N=C2/CCCCc3ccccc32)c1 | - | - | 5.8 | - | - | - | - | - | -
CCCC(=O)OC(C(=O)Nc1cc(C(F)(F)F)ccc1Cl)c1ccccc1 (stereo not given) | - | -13 | - | - | - | - | 46% | - | 46%
COc1cccc(C2Oc3ccccc3C3CC(c4cccs4)=NN32)c1 (stereo not given) | - | -12 | - | - | - | - | 60% | - | -
CCCCCCNC(=O)c1cccc(-c2ccc(C)c3ccccc23)n1 | - | - | - | - | - | - | - | - | -
CSc1ccc(CN(C)C(=O)c2cccc(S(=O)(=O)N3CCN(Cc4ccccc4)CC3)c2)cc1 | 9 | - | - | - | - | - | - | - | -
O=C(CSc1nc2ccccc2[nH]1)N1CCCCC1 | - | - | - | - | - | - | . | . | .
Cc1cc(Oc2ccc3ccccc3c2)nc(SCC(=O)c2ccccc2)n1 | - | -13 | - | - | - | - | 76% | - | 38%
CCOc1ccc2nc(N3C(=O)/C(=C/c4ccccc4)NC3=S)sc2c1 | - | - | 45 | - | 134 | - | - | - | -
CCOC(=O)C1CCN(Cc2cc(=O)oc3cc(C)c(Cl)cc23)CC1 | - | - | - | - | - | - | - | - | -
O=C(Nc1nnc(-c2ccccc2)o1)c1cc(Cl)sc1Cl | - | - | - | - | - | - | . | . | .
Cc1ccc(-c2cc(C(=O)O)n(-c3ccc(S(N)(=O)=O)cc3)n2)cc1 | - | - | - | - | - | - | . | . | .
CC(C)(CNc1ccc(S(=O)(=O)C(F)(F)F)cc1[N+](=O)[O-])N1CCOCC1 | - | - | - | - | - | - | . | . | .
